DDE Tn7 FP inh: DD(E)-Tn7 binding inhibition, primary FP screen; FP displacement of FITC-Tn7 peptide from fibrin DD(E); 0% = median of compound wells per plate; inhibition, % at 8.3 µM; actives 0.13% (n = 370,000);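 active means inhibition above the mean of compounds falling within the control limits plus 3 SD of them, cut at about 14% in these data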;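 further: 0% = plate median of compound wells and 100% = 10 µM Aha-Tn7 peptide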
Target sequence (P02675 whole entry, looked up): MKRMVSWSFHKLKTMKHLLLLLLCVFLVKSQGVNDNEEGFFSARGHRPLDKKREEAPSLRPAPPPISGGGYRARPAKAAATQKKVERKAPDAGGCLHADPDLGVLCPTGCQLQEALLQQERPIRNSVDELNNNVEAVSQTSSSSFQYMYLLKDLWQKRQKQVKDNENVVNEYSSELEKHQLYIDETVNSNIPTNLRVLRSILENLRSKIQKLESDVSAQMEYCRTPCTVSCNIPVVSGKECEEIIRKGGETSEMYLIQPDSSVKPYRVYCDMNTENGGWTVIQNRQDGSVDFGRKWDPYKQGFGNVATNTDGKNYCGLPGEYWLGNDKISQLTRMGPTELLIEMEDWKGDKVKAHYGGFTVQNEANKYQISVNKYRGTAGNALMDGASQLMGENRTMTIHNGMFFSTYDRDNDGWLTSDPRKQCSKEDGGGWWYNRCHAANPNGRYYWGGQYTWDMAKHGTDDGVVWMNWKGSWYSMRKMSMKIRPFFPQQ
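Assay system: Fibrin-DD(E) protein isolated from polymerized human fibrin clots; read-out basis: percent inhibition; medium: Tris/NaCl/CaCl2 buffer, pH 7.8; signal: FP measurement; incubation: 10 min plus 3 h, room temperature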
Tn6 DDE FP: DD(E)-Tn6 binding inhibition, primary FP screen; Fibrin DD(E) TRITC-Tn6 fluorescence polarization displacement; P02675; actives 0.21% (n = 370,000); AID 720509; inhibition, % at 8.3 µM;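 active means inhibition above a per-campaign cutoff: mean of compounds within control limits plus 3 SD, cut at about 15% in these data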;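 further: 0% = median of all compound wells on the plate and 100% = blocking peptide control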
SKN-1 inh: C. elegans SKN-1 inhibition; actives 0.49% (n = 360,000); inhibition, % at 21.8 µM; C. elegans VP596 Pgst-4::GFP/RFP ratio, acrylamide-induced, 24 h;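 active means interference check ratio from 0.5 to 1.5 plus GFP to RFP signal ratio inhibition reaching or exceeding a fixed threshold, cut at about 30% in these data, passing the limit was not always enough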
MT1-MMP act inh: blocks activation of human MT1-MMP. HT1080 RFP-PRO-GFP cells, GFP/RFP ratio fluorescence, overnight; percent of plate control window, DMSO zero. actives 0.061% (n = 360,000). AID 651647. P50281. GFP/RFP ratio change, % at 20 µM;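 active means GFP/RFP ratio change of at least 30% with cell ATP level not reduced by more than half and red fluorescence within 50% of control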
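Read-out: GFP/RFP fluorescence ratio; Test system: RFP-PRO-GFP reporter HT1080 cells; Compound dosing: single-point 20 µM compound, 1% DMSO; Times: overnight compound exposure at 37 °C.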
The depositor's hits bear a star; · = no result given. An excerpt weighted towards active compounds, which were near 0.84% of everything screened.

SMILES | DDE Tn7 FP inh | Tn6 DDE FP | SKN-1 inh | MT1-MMP act inh
COC(=O)c1ccc(Nc2cc(C)nc3ncnn23)cc1 | -4 | -5 | 37* | -2
COc1ccc(S[C@]2(C(=O)N3CCCC3)CC(=O)N(C(=O)c3ccccc3)[C@@H]2c2ccc(OC)cc2)cc1 | -1 | 1 | · | ·
CCNC(=O)C1(C)CCCN1C(=O)c1cnc2ccccc2n1 (stereo not given) | -4 | -2 | 15 | 2
Cc1cc(C(F)(F)F)n2ncc(-c3ccc(F)cc3)c2n1 | 7 | -6 | 40* | -5
COC(=O)C1=C(C)N(Cc2ccccc2)C(=NCCc2ccccn2)N[C@H]1c1cccc(F)c1 | 0 | 6 | 37* | -4
O=C(Nc1ccc2nc(-c3ccccc3)[nH]c2c1)c1cccs1 | -5 | 1 | 39* | 7
c1ccn2cc(-c3ccc4c(c3)OCCO4)nc2c1 | 1 | 4 | 38* | 5
Cc1cc(C)c(OCCOCCN2CCNCC2)c(C)c1 | -4 | -10 | 39* | -11
CCc1nc2c(OCc3ccc(C(F)(F)F)cc3)cccn2c1N(C)C(=O)c1ccncc1 | -2 | -11 | 54* | -5
COc1ccc(C2CC(c3ccccc3)=NN2C(=O)c2cccs2)cc1 (stereo not given) | 5 | 2 | 37* | -8
CC(C)C(NC(=O)c1ccc(Cl)c([N+](=O)[O-])c1)C(=O)NCc1ccccn1 (stereo not given) | 4 | 8 | 18 | -2
CCc1ccc(OCCn2cccn2)cc1 | 6 | 11 | 7 | 2
CCCOc1ccc2cc(-c3ccccn3)c(=O)oc2c1 | -2 | 3 | 45* | -1
Clc1ccc(-c2nnc(SCc3ccon3)o2)c(Cl)c1 | -10 | 7 | 37* | 2
Cc1ccccc1-c1ccccc1CN1[C@@H](C(C)C)COCCS1(=O)=O | 3 | 14 | -2 | -3
CN1CCN(c2ccc(NC(=O)c3ccc(Oc4ccccc4)cc3)cc2)CC1 | 1 | -1 | 37* | 5
COc1ccc(CNC(=O)C[C@H]2C[C@H](C(=O)N(C(C)C)C(C)C)[C@@]3(C)c4[nH]c5cc(CCC(=O)N(C)C)ccc5c4CCN3C2=O)cc1OC | -8 | -3 | -3 | 1
CN(C)c1ccc(/C=C(\C#N)C(=O)Nc2nc3c(s2)CCN(Cc2ccccc2)C3)cc1 | -10 | 1 | 45* | -226
CC1CC2(CCCC2)Nc2ccc(F)cc21 (stereo not given) | 3 | 1 | 4 | 7
O=C(NN=Cc1ccc(O)cc1)c1cc(-c2ccc(Cl)cc2)n[nH]1 | 1 | -6 | · | ·
O=C(NCc1ccc(F)c(F)c1)c1ccc(-c2ccc(F)c(F)c2)c2ccoc12 | -2 | 0 | 80* | -1
Clc1ccc(OCCSc2ncccn2)cc1 | 3 | -11 | 38* | 7
CN1\C(=C/C=C/C=C/C=[N+](C)C)C(C)(C)c2ccccc21 | -11 | 31* | 90 | -9
Cc1c(C(=O)Nc2cccc(C(F)(F)F)c2)oc2ccc(S(=O)(=O)N3CCOCC3)cc12 | 3 | 4 | 36* | 5
Cc1cc(NC(=O)CS(=O)(=O)c2ccc(Cl)cc2)no1 | -6 | 1 | 12 | -2
SMILES | DDE Tn7 FP inh | Tn6 DDE FP | SKN-1 inh | MT1-MMP act inh
C=CCN1C(=O)[C@@H](CC(=O)NCc2cccc3ccccc23)[C@]2(C(=O)OCC)CCCCC/C=C/12 | -1 | -2 | · | ·
O=C(Nc1ccccc1)C1CC(=O)N(C2CCCCC2)C1 (stereo not given) | 0 | -4 | 42* | 0
O=C(c1cccnc1)C1Cc2ccccc2C1=O (stereo not given) | 6 | 5 | 36* | 1
NC(=O)c1ccccc1N/C=C/C(=O)c1ccco1 | 1 | 2 | -4 | -11
O=C(Nc1nccs1)c1ccc2ccccc2n1 | -7 | 6 | 57* | 3
Cc1ccc(N(CC(=O)NCC2CCCO2)S(=O)(=O)c2ccc(Cl)cc2)cc1C (stereo not given) | 6 | 0 | 35* | -6
c1cnc2ccc(-c3ccc4ncccc4c3)cc2c1 | -5 | 1 | 74* | -4
O=C(Nc1ccc(Cl)c(C(F)(F)F)c1)c1ccco1 | 4 | 1 | 44* | -5
Cc1ccccc1NC(=O)CSC1=C(C#N)C(c2ccsc2)CC(=O)N1 (stereo not given) | -9 | -4 | 38* | 4
Cc1ccc(F)c(C2C3C=CCC(c4cccc(-c5ccc(N(C)C)cc5)c4)C3C(=O)N2Cc2ccccc2)c1 (stereo not given) | 4 | 5 | 44* | 3
COc1ccc(NC(=O)CC(C)C)c([N+](=O)[O-])c1 | -7 | 2 | 1 | -1
COc1cccc(C(=O)NCCS(=O)(=O)NCCCc2ccccc2)c1 | 2 | 4 | 3 | -1
COc1ccc(C2C(C(=O)c3cccs3)=C(O)C(=O)N2c2cccc(C)n2)cc1 (stereo not given) | -5 | -3 | 18 | -4
CCCCC(CC)CN=C(N)NC(N)=NCCCCCCN=C(N)NC(N)=NCC(CC)CCCC (stereo not given) | · | · | 38* | ·
Clc1ccccc1-c1ccc(CN2CCN(c3ccccc3)CC2)o1 | 4 | 3 | 38* | -2
COC(=O)[C@]12C[C@H](CC(=O)NCc3cccc(C(F)(F)F)c3)C(=O)N(Cc3cccc4ccccc34)C1=C[C@H](C(C)(C)C)O[C@@H]2C | -2 | 8 | · | ·
CN(C)c1ccc(N=Nc2ccc3ncccc3c2)cc1 | 2 | 3 | 59* | 23
Cc1nc(-c2cccc(NC(=O)c3ccco3)c2)cs1 | -3 | -4 | 36* | -4
O=c1c(-c2ccc(Br)cc2)coc2c(CN3CCOCC3)c(O)ccc12 | 3 | 2 | 35* | 1
Cc1cc(C)c(OCCOCCN2CCCC2)c(C)c1 | -1 | 7 | 2 | 2
COc1ccc(C(=O)c2oc3ccc(OC)cc3c2N)cc1 | -6 | 1 | 44* | -6
N/C(=N\OC(=O)c1ccc(Cl)cc1)c1cccnc1 | 1 | 3 | 29* | ·
Cc1c(C(=O)N2CCN(S(=O)(=O)c3ccccc3F)CC2)oc2c(Cl)cccc12 | 5 | 0 | 45* | ·
CC(C)(C)N(Cc1cn(Cc2ccccc2)nn1)S(=O)(=O)c1ccc(F)cc1Br | 5 | -8 | · | ·
CCOc1ccc(NC(=O)C2CCCN(S(=O)(=O)c3c(C)nn(C)c3C)C2)cc1 (stereo not given) | -6 | 0 | 34* | 4
CN1CCN(C(=O)c2ccccc2N(Cc2ccccc2)S(C)(=O)=O)CC1 | 0 | -6 | 40* | 1
O=C(Nc1ccc(-c2cn3ccsc3n2)cc1)C1COc2ccccc2O1 (stereo not given) | 2 | -5 | 36* | 0
C=CCn1c(-c2ccccc2)ccc(C#N)c1=O | 1 | 7 | 65* | 1
COc1ccccc1OCC(=O)NCc1ccco1 | 3 | -5 | 3 | -1
CN1C(=O)c2ccc(N3CCCC3)cc2C1=O | 2 | -2 | 14 | -64
